From ChEMBL document CHEMBL5576114, “Inhibition of DXR in the MEP pathway with lipophilic N-alkoxyaryl FR900098 analogs” (RSC Med Chem, 2024)
In brackets after ≈: the same amount, converted by molar mass. Activity calls are given as the source filed them. No cut-off for these calls is given here.

Tests used:
Plasmodium falciparum [1] = assay: Antiplasmodial activity against Plasmodium falciparum 3D7 assessed as reduction in parasite growth by measuring DNA content after 3 days by PicoGreen staining based FLUOstar omega microplate reader analysis; format: functional, organism-based; conditions: 3D7, 72 h
Outline: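 Asynchronous cultures in 2% hematocrit, RPMI-1640 complete medium with 0.5% Albumax, under 5% O2/5% CO2/90% N2 at 37 °C. Diluted to 0.5% parasitemia, inhibitors 1.2 nM to 492.4 µM added at start. Growth read after 3 days as DNA content by PicoGreen fluorescence (485/528 nm). IC50 from 4-parameter nonlinear regression; technical duplicate, biological triplicate.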

[2] = test system: Mycobacterium tuberculosis; assay: Antibacterial activity against Mycobacterium tuberculosis H37Rv assessed as reduction in bacterial growth incubated for 2 weeks by macroscopic plate reader analysis; format: functional; conditions: 336 h
Outline: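 H37Rv grown in 7H9 broth with 0.08% NaCl, 0.4% glucose, 0.05% casitone and 0.05% tyloxapol, then diluted 1:500. Compounds were made as 20 mg/mL DMSO stocks and run as eleven 2-fold serial dilutions. Plates were held 2 weeks at 37 °C and MIC99 was read macroscopically. Three independent measurements.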

[3] = biological target: T1, 1-deoxy-D-xylulose 5-phosphate reductoisomerase (Mycobacterium tuberculosis) (UniProt P9WNS1); assay: Inhibition of Mycobacterium tuberculosis DXR expressed in Escherichia coli BL21 CodonPlus (DE3)-RIL cells assessed as remaining activity using DOXP as substrate at 100 uM in presence of NADPH by UV-visible spectrophotometry relative to control
T1 sequence (whole entry): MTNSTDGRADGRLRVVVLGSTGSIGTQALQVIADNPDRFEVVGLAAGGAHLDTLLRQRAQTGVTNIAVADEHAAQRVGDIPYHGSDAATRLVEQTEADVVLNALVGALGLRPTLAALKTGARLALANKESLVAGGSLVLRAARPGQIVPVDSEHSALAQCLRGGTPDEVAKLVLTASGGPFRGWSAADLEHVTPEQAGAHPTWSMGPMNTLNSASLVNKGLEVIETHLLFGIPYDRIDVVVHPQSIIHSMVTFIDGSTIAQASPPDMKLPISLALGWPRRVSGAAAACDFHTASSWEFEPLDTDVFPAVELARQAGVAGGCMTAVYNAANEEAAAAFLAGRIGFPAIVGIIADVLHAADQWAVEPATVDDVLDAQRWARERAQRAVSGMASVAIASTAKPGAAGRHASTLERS
Outline: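 Recombinant MtbDXR (pET101/D-TOPO in E. coli BL21 CodonPlus (DE3)-RIL, IMAC-purified) at 0.89 µM in 100 mM MES pH 6.5, 25 mM MgCl2, 150 µM NADPH, 47 µM DOXP, 37 °C. Inhibitor was tested at a single 100 µM. NADPH oxidation was followed at 340 nm, and percent remaining activity was reported. Technical duplicates.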

[4] = biological target: T2, 1-deoxy-D-xylulose 5-phosphate reductoisomerase, apicoplastic (Plasmodium falciparum (isolate 3D7), UniProt Q8IKG4); assay: Inhibition of Plasmodium falciparum DXR expressed in Escherichia coli BL21 CodonPlus (DE3)-RIL cells using DOXP as substrate in presence of NADPH by UV-visible spectrophotometry
T2 sequence (Q8IKG4 whole entry): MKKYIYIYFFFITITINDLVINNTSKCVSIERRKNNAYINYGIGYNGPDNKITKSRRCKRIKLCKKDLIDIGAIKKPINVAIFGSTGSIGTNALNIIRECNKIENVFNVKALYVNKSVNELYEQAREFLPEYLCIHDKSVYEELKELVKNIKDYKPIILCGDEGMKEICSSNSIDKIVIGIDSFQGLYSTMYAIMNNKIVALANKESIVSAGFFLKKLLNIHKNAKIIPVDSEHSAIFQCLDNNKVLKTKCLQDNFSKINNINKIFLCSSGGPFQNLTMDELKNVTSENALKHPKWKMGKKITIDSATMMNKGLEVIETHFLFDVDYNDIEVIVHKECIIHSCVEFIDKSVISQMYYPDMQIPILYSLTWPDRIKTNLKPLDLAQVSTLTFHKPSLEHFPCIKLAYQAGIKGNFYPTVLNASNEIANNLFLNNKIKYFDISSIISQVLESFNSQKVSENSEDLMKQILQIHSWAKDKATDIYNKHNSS

[5] = biological target: T3, 1-deoxy-D-xylulose 5-phosphate reductoisomerase, apicoplastic (Plasmodium falciparum (isolate 3D7)) (UniProt Q8IKG4); assay: Inhibition of Plasmodium falciparum DXR expressed in Escherichia coli BL21 CodonPlus (DE3)-RIL cells using DOXP as substrate at 100 uM in presence of NADPH by UV-visible spectrophotometry relative to control
T3 sequence (whole entry): T2 sequence (Q8IKG4 whole entry)
Outline: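 PfDXR single-point test at 100 µM inhibitor. Conditions: 0.86 µM IMAC-purified enzyme, 100 mM Tris pH 7.8, 25 mM MgCl2, 150 µM NADPH, 37 °C. Reaction was started with 144 µM DOXP, and NADPH oxidation was monitored at 340 nm. Percent remaining activity was reported; technical duplicates.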

[6] = biological target: T3, 1-deoxy-D-xylulose 5-phosphate reductoisomerase, apicoplastic (Plasmodium falciparum (isolate 3D7)); assay: Inhibition of Plasmodium falciparum DXR expressed in Escherichia coli BL21 CodonPlus (DE3)-RIL cells assessed as remaining activity using DOXP as substrate at 100 uM in presence of NADPH by UV-visible spectrophotometry relative to control
Outline: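 Recombinant His-tagged PfDXR purified by TALON affinity. Assay at 37 °C in 100 mM Tris pH 7.8, 25 mM MgCl2, 0.86 µM enzyme, 150 µM NADPH; reaction started with 144 µM DOXP. NADPH oxidation followed at 340 nm. Single inhibitor concentration 100 µM, given as percent remaining activity; technical duplicates.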

Plasmodium falciparum [7] = assay: Antiplasmodial activity against Plasmodium falciparum E1-C12 harboring with had1 mutation assessed as reduction in parasite growth by measuring DNA content after 3 days in presence of IPP by PicoGreen staining based FLUOstar omega microplate reader analysis; format: functional, organism-based; conditions: time 3.0 day
Outline: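 IPP rescue in had1 E1-C12 parasites: 125 µM IPP was present for the whole assay. Cultures at 2% hematocrit in Albumax-supplemented RPMI, 5% O2/5% CO2, 37 °C, started at 0.5% parasitemia. Inhibitors were dosed at 1.2 nM–492.4 µM, and growth was read after 3 days by PicoGreen fluorescence. 4-parameter fit; duplicate wells, biological triplicates.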

[8] = Cytotoxicity against human HepG2 cells assessed as reduction in cell viability after 24 hrs by Cell Titer Glo assay; format: toxicity, cell-based
Outline: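 HepG2 cells in DMEM with 4 mM L-glutamine and 4.5 g/L glucose, trypsinized and plated from a 4×10^5 cells/mL suspension. Compounds were tested as two-fold dilutions from 100 to 0.1 µg/mL, with a DMSO-only control, in duplicate. After 24 h at 37 °C, 5% CO2, CellTiter-Glo luminescence was read after 20 min in the dark.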

Plasmodium falciparum [9] = assay: Antiplasmodial activity against Plasmodium falciparum E1-C12 harboring with had1 mutation assessed as reduction in parasite growth by measuring DNA content after 3 days by PicoGreen staining based FLUOstar omega microplate reader analysis; format: functional, organism-based; conditions: time 3.0 day
Outline: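 E1-C12 (had1) parasites, asynchronous, at 2% hematocrit in RPMI-1640/0.5% Albumax with hypoxanthine, under 5% O2/5% CO2/90% N2 at 37 °C. Started at 0.5% parasitemia and dosed at 1.2 nM–492.4 µM. After 3 days, DNA was stained with PicoGreen (ex 485/em 528). IC50 came from a 4-parameter fit; technical duplicates, biological triplicates.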

SMILES | IC50 (Plasmodium falciparum [1]) [µM] | MIC [2] [µM] | Activity [3] [%] | IC50 [4] [µM] | inhibition [5] [%] | Activity [6] [%] | Activity (Plasmodium falciparum [7]) | IC50 at 24 h [8] [µM] | Activity (Plasmodium falciparum [9])
CC(=O)N(CCC(c1ccc(Cl)c(Cl)c1)P(=O)(OCOC(=O)C(C)(C)C)OCOC(=O)C(C)(C)C)OCc1ccc2ccccc2c1 (configuration not stated) | 14 | 8.8 (≈ 6.25 µg/mL) | – | – | – | – | – | – | –
CC(=O)N(CCC(c1ccc(Cl)c(Cl)c1)P(=O)(O)O)OC(C)c1ccc(Cl)cc1 (configuration not stated) | 68.6 | 72 (≈ 34.6 µg/mL) | 66.2 | 20.4 | > 90 | – | – | – | –
CC(=O)N(CCC(c1ccc(Cl)c(Cl)c1)P(=O)(OCOC(=O)C(C)(C)C)OCOC(=O)C(C)(C)C)OCc1ccc(-c2ccccc2)cc1 (configuration not stated) | 8.78 | 17 (≈ 12.5 µg/mL) | – | – | – | – | – | – | –
CC(=O)N(CCC(c1ccc(Cl)c(Cl)c1)P(=O)(O)O)OCc1ccc(Br)cc1 (configuration not stated) | 67.8 | > 92 | 72.3 | – | – | 53.1 | – | – | –
CC(=O)N(CCC(c1ccc(Cl)c(Cl)c1)P(=O)(O)O)OC(C)c1ccccc1 (configuration not stated) | 3.6 | > 208 | 64.6 | 16.8 | > 90 | – | – | – | –
CC(=O)N(CCC(c1ccc(Cl)c(Cl)c1)P(=O)(O)O)OC(C)c1ccc(C)cc1 (configuration not stated) | 3.53 | > 101 | 30.7 | 1.21 | > 90 | – | inactive | > 200 | Active
CC(=O)N(CCC(c1ccc(Cl)c(Cl)c1)P(=O)(O)O)OCc1ccccc1 (configuration not stated) | 31.5 | > 214 | 34.2 | – | – | 26.7 | – | – | –
CC(=O)N(CCC(c1ccc(Cl)c(Cl)c1)P(=O)(O)O)OC(C)c1ccc(C(F)(F)F)cc1 (configuration not stated) | 79.2 | > 91 | 59.6 | – | – | 74.7 | – | – | –
CC(=O)N(CCC(c1ccc(Cl)c(Cl)c1)P(=O)(OCOC(=O)C(C)(C)C)OCOC(=O)C(C)(C)C)OC(C)c1ccc(C)cc1 (configuration not stated) | 31.9 | 18.2 (≈ 12.5 µg/mL) | – | – | – | – | – | – | –
CC(=O)N(CCC(c1ccc(Cl)c(Cl)c1)P(=O)(OCOC(=O)C(C)(C)C)OCOC(=O)C(C)(C)C)OC(C)c1ccc(Cl)cc1 (configuration not stated) | 30.1 | 13.3 (≈ 9.43 µg/mL) | – | – | – | – | – | – | –
CC(=O)N(CCC(c1ccc(Cl)c(Cl)c1)P(=O)(OCOC(=O)C(C)(C)C)OCOC(=O)C(C)(C)C)OCc1ccc(Br)cc1 (configuration not stated) | 34.8 | 8.5 (≈ 6.29 µg/mL) | – | – | – | – | – | – | –
CC(=O)N(CCC(c1ccc(Cl)c(Cl)c1)P(=O)(OCOC(=O)C(C)(C)C)OCOC(=O)C(C)(C)C)OC(C)c1ccc(C(F)(F)F)cc1 (configuration not stated) | 23.8 | > 134 | – | – | – | – | – | – | –
COc1ccc(C(C)ON(CCC(c2ccc(Cl)c(Cl)c2)P(=O)(OCOC(=O)C(C)(C)C)OCOC(=O)C(C)(C)C)C(C)=O)cc1 (configuration not stated) | 0.37 | 6.5 (≈ 4.58 µg/mL) | – | – | – | – | inactive | > 140 | Active
